# Results taken from paper PMC11890989 (Zoological Research, 2025).
# Entries after “also recorded” stand apart in the source; their conditions may differ.
# How the values were obtained:
# AjTRHR [1] = experiment: Intracellular Ca2+ mobilization; format: cell-based, Apostichopus japonicus; settings: negative control, reverse sequence of AjTRH7; Supplementary Figure S3B
# Summary of the method: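 HEK293T cells were grown in DMEM with 10% FBS at 37°C and 5% CO2. At ~70% confluence they were transfected by lipofection with receptor-pcDNA3.1(+). Cells were loaded with 3 μmol/L Fura-2/AM for 30 min, then stimulated with peptide. Test peptides spanned 10−9–10−5 mol/L, with reversed-sequence peptide or empty-vector cells as negative controls. Fluorescence was read on a plate reader. Experiments were repeated independently at least three times.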
# AjTRHR [2] = experiment: cAMP content; format: cell-based, Apostichopus japonicus; settings: 10^−9–10^−5 mol/L, 30 min; HEK293T, AjTRHR-pcDNA3.1(+); Figure 4C (AjTRH7), Figure 6A (AjTRH1)
# Summary of the method: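 HEK293T cells transfected with AjTRHR-pcDNA3.1(+) or empty pcDNA3.1(+) were exposed to gradient-diluted peptide (10^−9–10^−5 mol/L) for 30 min. Cells were then washed twice in PBS and lysed, and intracellular cAMP was quantified with a commercial cAMP assay kit.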
# AjTRHR [3] = experiment: ERK1/2 phosphorylation; format: cell-based, Apostichopus japonicus; settings: AjTRH7 10^−6 mol/L
# Summary of the method: (§1)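 HEK293T cells (DMEM, 10% FBS, 37°C, 5% CO2) were transfected at ~70% confluence with AjTRHR-pcDNA3.1(+) or empty vector using Lipofectamine 2000. Receptor cells received 10^−6 mol/L peptide for 0, 5, 15, 30, 45 or 60 min at 37°C. Lysate protein was BCA-normalised, run on 10% SDS-PAGE, blotted to PVDF and probed for pERK1/2 (1:2 000) and total ERK1/2 (1:1 000). Bands were ECL-detected and densitometry expressed as pERK/tERK; six repetitions, mean+SEM.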
# Apostichopus japonicus [4] = experiment: In vivo weight gain rate; settings: 0.05 mg/mL (LTG) vs 0.5 mg/mL (HTG) AjTRH7
# Summary of the method: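 Sub-adult sea cucumbers (30±5.8 g) were kept in filtered UV-sterilised seawater (18–20°C, 32 ppt, 12:12 h light/dark), six per tank and five tanks per group (30 per group), fed ad libitum each morning (commercial feed:sea mud 1:3). Peptide in sterile seawater at 0.5 or 0.05 mg/mL, or seawater alone, was injected orally into the coelom at 0.1% (v/w) every two days at noon for over 25 days. Body weight was taken at start and end to derive WGR. Analysis used linear mixed models with tank as random factor and Tukey tests.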
# Apostichopus japonicus [5] = experiment: In vivo feed intake rate; settings: AjTRH1/AjTRH7 injection, A. japonicus
# Summary of the method: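 Sub-adult sea cucumbers (~30 g) were held in UV-sterilised filtered seawater at 18–20°C, 32 ppt and 12:12 h light/dark. They were fed ad libitum each morning with commercial feed mixed 1:3 with sea mud. Six groups were set up, each in five tanks of six animals. Test peptide in sterile seawater (0.5 or 0.05 mg/mL) or seawater alone was injected at 0.1% (v/w) via the mouth into the coelom at noon every two days, for over 25 days. Uneaten food was collected daily, dried and weighed. FI was calculated per a prior method, and tank was a random factor in linear mixed models with Tukey tests.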
# AjCCKP1 [6] = experiment: In vivo relative AjCCKP1 expression in intestine, RT-qPCR; set-up: species or system Apostichopus japonicus; settings: AjTRH7 0.05 mg/mL (LTG) injection; F(2,10)=8.091, P<0.05; Figure 7B
# [7] = tested on: HEK293T cells transfected with empty pcDNA 3.1(+) vector; experiment: ERK1/2 phosphorylation, empty pcDNA 3.1; format: cell-based, human; settings: AjTRH7 10^−5 mol/L, negative control, Figure 4E
# Summary of the method: as §1
# AjCCKP1 [8] = experiment: In vivo relative AjCCKP1 expression in circumoral nerve ring; set-up: species or system Apostichopus japonicus; settings: AjTRH7 0.5 mg/mL (HTG) injection; F(2,10)=6.852, P<0.05; Figure 7A
# AjTRHR [9] = experiment: Ligand binding assays / receptor activation summary; format: cell-based, Apostichopus japonicus; settings: for agonism at AjTRHR: bioinformatics and ligand-binding assays, cAMP/PKA-ERK/MAPK cascade and possibly Ca^2+-dependent pathway
# AjTRHR [10] = experiment: SRE-Luc reporter assay; format: cell-based, Apostichopus japonicus; settings: 10^-9-10^-5 mol/L; HEK293T expressing AjTRHR; Supplementary Figure S6
# rats = settings: obese rats, prolonged TRH administration; ref Al-Arabi & Andrews, 2006; cited from earlier work
# [11] = tested on: rodents, such as rats and squirrels; settings: ref Al-Arabi & Andrews, 2006, Frare et al., 2021, Puga et al., 2016, Schuhler et al., 2007, Schwartz et al., 2013, Steward et al., 2003; cited from earlier work
substance,measurement,setting,value
EWFKWPSGPLQ,Ca2+ response to reverse peptide sequence,AjTRHR [1],no observable responses
pQLPGSPWKFWE [AjTRH7],cAMP accumulation,AjTRHR [2],cAMP accumulation
same,p-ERK1/2 activity at 15 min,"AjTRHR [3]; 15 min, 37°C, mean±SEM (n=6), F(5,10)=5.563, P<0.05, Figure 4E",markedly increased
same,p-ERK1/2 activity at 30 min,"AjTRHR [3]; 30 min, 37°C, mean±SEM (n=6), F(5,10)=5.563, P<0.05, Figure 4E",markedly increased
same,p-ERK1/2 after the peak,"AjTRHR [3]; after 15 min peak, up to 60 min",subsequently returning to baseline levels
same,"inhibitory effect, LTG compared with HTG (WGR context)",Apostichopus japonicus [4],stronger inhibitory effect in the LTG group than in the HTG group
same,food intake (summary),Apostichopus japonicus [5],inhibited food intake
same,AjCCKP1 expression in intestine,AjCCKP1 [6],significantly up-regulated
same,p-ERK1/2 response in empty vector cells,[7],no significant responses
same,AjCCKP1 expression in CNR,AjCCKP1 [8],significantly up-regulated
same,agonism at AjTRHR,AjTRHR [9],acts as an agonist for AjTRHR
pQYFA [AjTRH1],cAMP accumulation,AjTRHR [2],cAMP accumulation
same,food intake (summary),Apostichopus japonicus [5],inhibited food intake
same,Ca2+ mobilization (SRE-driven luciferase activity),AjTRHR [10],no Ca^2+ mobilization was observed; also recorded: does not induce significant Ca^2+ influx
same,agonism at AjTRHR,AjTRHR [9],activates AjTRHR by increasing cAMP levels
same,binding to AjTRHR,AjTRHR [9]; inferred from receptor assays in HEK293T cells expressing AjTRHR,binds to AjTRHR
thyrotropin-releasing hormone [TRH],body weight,rats,reduced body weight
same,food intake,rats,suppress food intake
same,resting metabolic rate,rats,elevate resting metabolic rates
same,feeding motivation and feeding behavior,[11],suppress feeding motivation and inhibit feeding behavior
